Assay results: PubChem BioAssay
Calls of active or inactive are those of the source.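 The calls were made as follows, unless noted: active = GFP response above 150% of the DMSO level; inconclusive = fewer than 70 events counted for a yeast strain; inactive = the rest.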

What was measured:
[1] = RPL19A-GFP modulators, yeast TOR pathway, confirmation, cell-based, S. cerevisiae, flow cytometry, cherry picks, mother/daughter gates (AID 2270;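 active = GFP response below 50% of the DMSO control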); conditions: S. cerevisiae RPL19A-GFP strain, 3 h, at 10 µM, stronger effect = lower value, 100 = same GFP as DMSO wells
[2] = LAP4-GFP expression modulators in yeast, confirmation, cell-based, cherry picks, flow cytometry, mother/daughter gates (AID 2271;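 active = GFP response above 150% of the DMSO control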;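 also: ratio of sample to DMSO plate mean so 100% equals DMSO level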); conditions: S. cerevisiae LAP4-GFP strain, 3 h, at 10 µM, stronger effect = higher value, 100 means same as DMSO control
Procedure, shortened: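 System: GFP-fusion yeast strain | Input: Yeast cells seeded at OD600 of 0.2 | Technique: HT flow cytometry, GFP fluorescence channel | Read-out: % GFP response vs DMSO | Dosing: Single test-compound dose, 10 µM final | Controls: Positive rapamycin (400 ng/mL), negative DMSO | Times: 3 h treatment at 30 °C with rotation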

[3] = modulators of MEP2-GFP levels in yeast, confirmation, S. cerevisiae, flow cytometry GFP, cherry picks (AID 2272;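 active = GFP response above 150% of the DMSO control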;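 also: ratio of well signal to plate DMSO mean so 100% equals DMSO level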); conditions: S. cerevisiae MEP2-GFP strain, 3 h, at 10 µM, stronger effect = higher value
[4] = AGP1-GFP expression modulators, hit retest, confirmation, cell-based, flow cytometry, S. cerevisiae, cherry picks (AID 2273);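 also: median GFP channel fluorescence over the whole cell population gate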; conditions: S. cerevisiae AGP1-GFP strain, 3 h, at 10 µM
[5] = modulators of CIT2-GFP expression in yeast, confirmation, S. cerevisiae, GFP fusion, cherry picks, mother/daughter gates (AID 2274); conditions: S. cerevisiae CIT2-GFP strain, flow cytometry, 3 h, at 10 µM, stronger effect = higher value
[6] = measured here: daughter cell gate
[7] = measured here: mother cell gate
[8] = measured here: daughter cell gate response
[9] = measured here: mother cell gate response

Compound	GFP response vs DMSO [1]	GFP response vs DMSO [1, 6] [%]	GFP response vs DMSO [1, 7] [%]	GFP response relative to DMSO [2]	GFP response relative to DMSO [2, 8] [%]	GFP response relative to DMSO [2, 9] [%]	GFP response vs DMSO [3]	GFP response, % of DMSO [4]	GFP response, % of DMSO [5]	GFP response, % of DMSO [5, 6] [%]	GFP response, % of DMSO [5, 7] [%]
COc1cc(/C=N/Nc2nc(C)cc(=O)[nH]2)ccc1O	100% (inactive)	104	98.8	87.2% (inactive)	89.3	86.7	106% (inactive)	105% (inactive)	117% (inactive)	121	115
COc1cccc2c1Oc1ncccc1N(C(=O)CCC(=O)NCc1ccccc1Cl)C2	95.6% (inactive)	97.9	95.8	97% (inactive)	97.5	96.2	99% (inactive)	99.6% (inactive)	103% (inactive)	103	103
CCOc1ccc(N2C(=O)CC(SCCN)C2=O)cc1 (stereo not drawn)	97.6% (inactive)	98.9	96.6	97.9% (inactive)	99.2	97.2	105% (inactive)	92.3% (inactive)	98.3% (inactive)	99.1	98.5
COc1cccc(C2CC(c3c(-c4ccccc4)c4cc(Cl)ccc4[nH]c3=O)=NN2S(C)(=O)=O)c1OC (stereo not drawn)	94.3% (inactive)	96.5	95	100% (inactive)	101	99.5	99.5% (inactive)	102% (inactive)	101% (inactive)	102	98
c1cc2c(cc1C1CCCCC1)c1c3n2CCCNC3CCC1 (stereo not drawn)	101% (inactive)	99	100	101% (inactive)	102	102	111% (inactive)	105% (inactive)	100% (inactive)	96.5	98.7
COC(=O)c1ccc(C2Nc3cccc4cccc(c34)N2)cc1	105% (inactive)	102	106	129% (inactive)	123	133	103% (inactive)	92.8% (inactive)	93% (inactive)	90.2	93.2
CCOc1ccc2nc(SCC(=O)NCC3CCCO3)c(C#N)cc2c1 (stereo not drawn)	97.8% (inactive)	95.9	99.2	99.8% (inactive)	100	101	97.8% (inactive)	96.3% (inactive)	90% (inactive)	91.5	88
COc1ccc(/C=N/c2c(-c3ccco3)nc3ccccn23)cc1OC	97.8% (inactive)	98.5	98.6	95.3% (inactive)	96.5	93.6	102% (inactive)	98.9% (inactive)	101% (inactive)	100	100
O=C(NCc1ccc2c(c1)OCO2)c1nc(S(=O)(=O)Cc2ccccc2F)ncc1Cl	99.1% (inactive)	99.3	97.8	101% (inactive)	104	102	103% (inactive)	100% (inactive)	94.4% (inactive)	94	96
CC(C)(C)NC(=O)CN(C(=O)CCC(=O)Nc1nccs1)c1ccc(F)cc1	101% (inactive)	100	101	98.2% (inactive)	95.9	98.4	105% (inactive)	101% (inactive)	102% (inactive)	99.2	101
CCN(CC)c1ccc2cc(-c3nc4ccccc4[nH]3)c(=O)oc2c1	108% (inactive)	106	111	107% (inactive)	99.3	113	185% (active)	108% (inactive)	135% (inactive)	132	136
COc1ccc(N2CCN(C(=O)c3ccc(Br)cc3)CC2)c([N+](=O)[O-])c1	114% (inactive)	80.2	102	208% (active)	131	192	132% (inactive)	153% (active)	105% (inactive)	82.5	90.8
COc1cccc(/C=C2\C(=O)N(c3cccc(C)c3)C(=O)c3ccccc32)c1	96% (inactive)	92	92.8	168% (active)	145	180	98.8% (inactive)	104% (inactive)	79.7% (inactive)	84.1	71.8
CCOC(=O)C1=C(Cc2ccc(F)cc2)C(=O)c2ccccc2C1=O	97.8% (inactive)	99.6	95.8	101% (inactive)	97.9	104	106% (inactive)	92.5% (inactive)	95% (inactive)	96.4	92.1
O=C(NNC(=S)NC(=O)c1ccco1)c1ccc(F)cc1	106% (inactive)	106	105	115% (inactive)	115	114	115% (inactive)	104% (inactive)	107% (inactive)	116	102
O=C(Nc1cc(Sc2ccccn2)cc([N+](=O)[O-])c1)c1cccc(Cl)c1	96.9% (inactive)	95.3	96.3	102% (inactive)	104	104	106% (inactive)	103% (inactive)	88.9% (inactive)	86.9	89.3
COc1ccccc1CNC(=O)CS(=O)Cc1nc(-c2ccc(OC)c(OC)c2)oc1C (stereo not drawn)	97.2% (inactive)	97.4	98	96.7% (inactive)	97.6	96.1	105% (inactive)	97.6% (inactive)	104% (inactive)	108	103

Compound	GFP response vs DMSO [1]	GFP response vs DMSO [1, 6] [%]	GFP response vs DMSO [1, 7] [%]	GFP response relative to DMSO [2]	GFP response relative to DMSO [2, 8] [%]	GFP response relative to DMSO [2, 9] [%]	GFP response vs DMSO [3]	GFP response, % of DMSO [4]	GFP response, % of DMSO [5]	GFP response, % of DMSO [5, 6] [%]	GFP response, % of DMSO [5, 7] [%]
Cc1cccn2c(=O)c(/C=C(\C#N)C(=O)NCc3ccco3)c(N3CCCCCC3)nc12	97% (inactive)	97.3	97.2	96.2% (inactive)	95.6	98.3	97.8% (inactive)	95.4% (inactive)	90% (inactive)	89.9	86.9
O=C(Nc1ccc(Cl)cc1Cl)c1cccc(N2C(=O)C=CC2=O)c1	76.5% (inactive)	70.3	65.5	204% (active)	123	179	111% (inactive)	99.1% (inactive)	96.9% (inactive)	105	80.7
Cc1ccccc1N1C(=O)CC(Sc2nnc(-c3ccccc3)o2)C1=O (stereo not drawn)	94.6% (inactive)	92.2	93.2	102% (inactive)	101	103	103% (inactive)	102% (inactive)	97.3% (inactive)	97.4	96.8
Cc1ccc(N2C(=O)C3C4C=CC(CNC(=S)N5CCN(c6ccccn6)CC5)(O4)C3C2=O)cc1 (stereo not drawn)	98.7% (inactive)	99.6	98.6	113% (inactive)	109	111	106% (inactive)	105% (inactive)	99.3% (inactive)	100	96.8
O=C1CC(Sc2ncccn2)C(=O)N1c1ccccc1C(F)(F)F (stereo not drawn)	100% (inactive)	100	100	98.7% (inactive)	102	99.3	100% (inactive)	98.9% (inactive)	96.5% (inactive)	96.5	97.7
COc1ccccc1N1C(=O)CC(Sc2ncccc2C(=O)O)C1=O (stereo not drawn)	100% (inactive)	98.4	100	95% (inactive)	95.6	97.2	100% (inactive)	99.2% (inactive)	100% (inactive)	99.7	99.8
Fc1ccccc1-c1nc(NCCCN2CCOCC2)c2ccccc2n1	94.4% (inactive)	93.6	95.6	101% (inactive)	99.2	98.3	96.2% (inactive)	98.5% (inactive)	96.9% (inactive)	97.2	97.3
COc1ccc(NC(=O)/C(C#N)=C/c2ncc([N+](=O)[O-])n2C)c(OC)c1	97.2% (inactive)	95.1	99.8	151% (active)	138	162	169% (inactive)	99.5% (inactive)	134% (inactive)	132	136
CCCCc1[nH]nc2c1C1(C(=O)N(CC)c3ccccc31)C(C#N)=C(N)O2 (stereo not drawn)	105% (inactive)	101	103	98.2% (inactive)	97.5	98.4	101% (inactive)	106% (inactive)	102% (inactive)	97.4	95.6
COc1ccc(-c2sc(C(=O)c3ccc(Cl)cc3Cl)cc2CC(=O)O)cc1	96% (inactive)	95.9	95.8	130% (inactive)	127	131	122% (inactive)	101% (inactive)	104% (inactive)	105	104
CSc1nc2ccc(S(=O)(=O)N3CCCC3)cc2s1	90.5% (inactive)	85.5	93.3	135% (inactive)	128	140	95.7% (inactive)	94.1% (inactive)	78.2% (inactive)	75.2	80.5
Cc1onc(-c2ccccc2)c1C(=O)N1CCC(C)CC1	92% (inactive)	93.4	91.6	103% (inactive)	102	103	118% (inactive)	102% (inactive)	108% (inactive)	105	107
CCc1cc(=O)oc2c(CN3CCCC3)c(O)c(Cl)cc12	97.6% (inactive)	101	95.8	104% (inactive)	105	100	110% (inactive)	98.4% (inactive)	107% (inactive)	105	102
O=C(Nc1cccc(O)c1)c1ccccc1	94.6% (inactive)	96.1	96.4	95.4% (inactive)	97.6	95.1	98.3% (inactive)	101% (inactive)	98.3% (inactive)	101	97.3
O=C(CCc1ccc(S(=O)(=O)N2CCOCC2)cc1)Oc1ccccc1	99.6% (inactive)	101	99.2	111% (inactive)	112	109	123% (inactive)	97.2% (inactive)	110% (inactive)	110	109
Cc1ccc(-c2nc(NC(=O)c3nn(C)cc3[N+](=O)[O-])sc2C)cc1C	101% (inactive)	101	102	95.3% (inactive)	92.2	99.5	97.5% (inactive)	95.4% (inactive)	93.5% (inactive)	94.6	93.3
